PMC6198128 (Redox Biology, 2018)
Several values for one entry are separate records, joined by “and”; a condition that tells them apart may be missing. Equal entries are not always repeated. Where two headings read alike, the source gives them in different places.

What was measured:
[1] = tested on: HL-60 (human promyelocytic leukemia); assay: Alamar blue cytotoxicity assay, HL-60; assay type: cell-based; conditions: read-out: IC50 in µM
[2] = tested on: HL-60 cells; assay type: cell-based, human; conditions: for apoptotic cells (annexin V-FITC/PI): HL-60, 24 and 48 h, p < 0.05, DOX 2 µM, OXA 2.5 µM; for effect of pretreatment on complex-induced apoptosis: HL-60, 2 h pretreatment (5 mM NAC or 5 µM inhibitor), then 4 µM complex for 48 h
[3] = tested on: HL-60 cells; assay: Mitochondrial transmembrane potential; assay type: cell-based, human; conditions: HL-60, rhodamine 123, 24 h, p < 0.05; DOX 2 µM, OXA 2.5 µM
Summary of the method: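 HL-60 cells were grown in RPMI-1640 with 10% FBS, 2 mM L-glutamine and 50 µg/mL gentamycin at 37 °C, 5% CO2. After treatment, cells were loaded with rhodamine 123 (5 µg/mL) for 15 min at 37 °C in the dark and washed in saline.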

[4] = tested on: caspase-3 in HL-60 cells; assay: Caspase-3 colorimetric activation assay; assay type: cell-based, human; conditions: HL-60, DEVD-pNA substrate, 48 h, p < 0.05; DOX 2 µM
Summary of the method: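 HL-60 cells were treated with test compound and lysed, and caspase-3 activity was read with a colorimetric kit using DEVD-pNA substrate, with absorbance at 405 nm. Total protein was measured by Bradford, and activity was expressed as specific activity per 10 mg protein. Data are mean ± S.E.M., with ANOVA and Student–Newman–Keuls test (p < 0.05) against vehicle.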

[5] = tested on: HCT116 (human colon carcinoma); assay: Alamar blue cytotoxicity assay, HCT116; assay type: cell-based; conditions: read-out: IC50 in µM
[6] = tested on: K-562 (human chronic myelogenous leukemia); assay: Alamar blue cytotoxicity assay, K-562; assay type: cell-based; conditions: read-out: IC50 in µM
[7] = tested on: MCF-7 (human breast carcinoma); assay: Alamar blue cytotoxicity assay, MCF-7; assay type: cell-based; conditions: read-out: IC50 in µM
[8] = tested on: SCC-9 (human oral squamous cell carcinoma); assay: Alamar blue cytotoxicity assay, SCC-9; assay type: cell-based; conditions: Homo sapiens, SCC-9, 72 h, read-out: IC50 in µM
[9] = tested on: calf thymus DNA (ctDNA); assay: DNA intercalation assay; assay type: binding; conditions: cell-free, 15 µg/mL ctDNA, 1.5 µM ethidium bromide; complex 5, 10 and 20 µM; doxorubicin 10 µM
Summary of the method: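 Ethidium bromide displacement from calf thymus DNA in saline: 15 µg/mL ctDNA, 1.5 µM ethidium bromide, test compound at 5, 10 and 20 µM. Vehicle (0.1% DMSO) was the negative control and doxorubicin (10 µM) the positive control. Fluorescence was read at excitation 320 nm and emission 600 nm. Lower fluorescence was taken as intercalation.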

[10] = tested on: HepG2 (human hepatocellular carcinoma); assay: Alamar blue cytotoxicity assay, HepG2; assay type: cell-based; conditions: read-out: IC50 in µM
[11] = tested on: B16-F10 (mouse melanoma); assay: Alamar blue cytotoxicity assay, B16-F10; assay type: cell-based; conditions: read-out: IC50 in µM
[12] = tested on: HSC-3 (human oral squamous cell carcinoma); assay: Alamar blue cytotoxicity assay, HSC-3; assay type: cell-based; conditions: read-out: IC50 in µM
[13] = tested on: HL-60 cells; assay: Internucleosomal DNA fragmentation and cell cycle distribution; assay type: cell-based, human
Summary of the method: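 After 24 or 48 h treatment, HL-60 cells were permeabilized and stained with propidium iodide, and DNA content was measured by flow cytometry. 10^4 events were recorded per sample with debris excluded. Sub-G0/G1 was taken as internucleosomal DNA fragmentation, alongside G0/G1, S and G2/M fractions. Doxorubicin and oxaliplatin were positive controls; ANOVA with Student–Newman–Keuls test.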

[14] = tested on: MRC-5 (human lung fibroblast); assay: Alamar blue cytotoxicity assay, MRC-5; assay type: cell-based; conditions: read-out: IC50 in µM
[15] = tested on: HL-60 cells; assay: Morphological analysis; assay type: cell-based, human; conditions: 24 and 48 h, DOX 2 µM, OXA 2.5 µM; for cell morphology: HL-60, May-Grunwald-Giemsa; for forward light scatter (FSC) / side scatter (SCC): HL-60, flow cytometry
Summary of the method: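 HL-60 cells were treated for 24 and 48 h, then stained with May-Grunwald-Giemsa and examined by light microscopy. In parallel, forward and side light scatter were quantified by flow cytometry, recording 10^4 events per sample with debris excluded. Vehicle was the negative control, with doxorubicin and oxaliplatin as positive controls.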

[16] = tested on: PBMC (human peripheral blood mononuclear cells); assay: Alamar blue cytotoxicity assay, PBMC; assay type: cell-based; conditions: 72 h, read-out: IC50 in µM
[17] = tested on: HL-60 cells; assay type: cell-based, human
[18] = tested on: eight cancer cell lines (HL-60, K-562, HCT116, MCF-7, HepG2, HSC-3, SCC-9 and B16-F10); assay: Alamar blue cytotoxicity assay, panel of cancer cell lines; assay type: cell-based; conditions: not cytotoxic at the concentrations tested, 72 h
Summary of the method: (§1)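 Human and mouse cell lines plus primary human PBMC (donor informed consent) grown in RPMI-1640 with 10% FBS, 2 mM L-glutamine and 50 μg/mL gentamycin at 37 °C, 5% CO2. Cells were mycoplasma-checked and >90% trypan-blue viable at start. Vehicle served as negative control; doxorubicin, oxaliplatin and piplartine were positive controls. Effect was taken as % of control absorbance, with IC50 and 95% CI from nonlinear regression.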

[19] = tested on: non-cancer cells (MRC-5 and PBMC); assay: Alamar blue cytotoxicity assay, non-cancer cells; assay type: cell-based, human; conditions: not cytotoxic at the concentrations tested, 72 h
Summary of the method: as §1

[20] = HL-60, 2 µM, 24 h of incubation
[21] = HL-60, 2 µM, 48 h of incubation
[22] = HL-60, 2.5 µM, 24 h of incubation
[23] = HL-60, 2.5 µM, 48 h of incubation

Structure (SMILES) | IC50 ([1]; Homo sapiens, HL-60, 72 h) [µM] | apoptotic cells (annexin V-FITC/PI) [2] | mitochondrial transmembrane potential [3] | IC50 ([5]; Homo sapiens, HCT-116, 72 h) [µM] | IC50 ([6]; Homo sapiens, K562, 72 h) [µM] | IC50 ([7]; Homo sapiens, MCF7, 72 h) [µM] | IC50 [8] [µM] | IC50 ([10]; Homo sapiens, HepG2, 72 h) [µM] | IC50 ([11]; Mus musculus, B16-F10, 72 h) [µM] | IC50 ([12]; Homo sapiens, HSC-3, 72 h) [µM] | IC50 ([14]; Homo sapiens, MRC5, 72 h) [µM] | cell morphology [15] | forward light scatter (FSC) [15] | side scatter (SCC) [15] | IC50 ([16]; Homo sapiens, PBMC) [µM] | reduction of the number of viable cells [17] | effect of pretreatment on complex-induced apoptosis [2] | other results
COc1cccc2c1C(=O)c1c(O)c3c(c(O)c1C2=O)C[C@@](O)(C(=O)CO)C[C@@H]3O[C@H]1C[C@H](N)[C@H](O)[C@H](C)O1 [DOX, Doxorubicin] | 0.3 | increase in apoptotic cells | reduced the mitochondrial transmembrane potential | 0.1 | 0.3 | 1.1 | 0.5 | 0.1 | 0.1 | 0.3 | 1.5 | cell shrinkage, chromatin condensation and nuclear fragmentation | decrease in FSC | transient increase in SCC | 5.1 | 57.1% and 87.9% | – | caspase-3 activation [4]: caused caspase-3 activation; ethidium bromide fluorescence (displacement from ctDNA) [9]: reduced the fluorescence intensity of ethidium bromide; DNA content (%) G0/G1 [13, 20]: 19.9 ± 2.5 %; DNA content (%) G2/M [13, 20]: 8.9 ± 1.5%; DNA content (%) S [13, 20]: 6.6 ± 1.6 %; DNA content (%) Sub-G0/G1 [13, 20]: 57.2 ± 2.5 %; DNA content (%) G0/G1 [13, 21]: 21.9 ± 3.0 %; DNA content (%) G2/M [13, 21]: 3.8 ± 0.9 %; DNA content (%) S [13, 21]: 6.5 ± 0.6 %; DNA content (%) Sub-G0/G1 [13, 21]: 65.5 ± 2.8 %
O=C1[O][Pt]2([NH][C@@H]3CCCC[C@H]3[NH]2)[O]C1=O [OXA, oxaliplatin] | – | increase in apoptotic cells | reduced the mitochondrial transmembrane potential | – | – | – | – | – | – | – | – | cell shrinkage, chromatin condensation and nuclear fragmentation | decrease in FSC | transient increase in SCC | – | 35.6% and 67.7% | – | IC50 ([1]; HL-60, alamar blue, 72 h): 0.6 µM; IC50 ([5]; HCT116, alamar blue, 72 h): 4.1 µM; IC50 ([6]; K-562, alamar blue, 72 h): 1 µM; IC50 ([7]; MCF-7, alamar blue, 72 h): 5.7 µM; IC50 ([10]; HepG2, alamar blue, 72 h): 2.2 µM; IC50 ([11]; B16-F10, alamar blue, 72 h): 2.2 µM; IC50 ([12]; HSC-3, alamar blue, 72 h): 3.1 µM; DNA content (%) G0/G1 [13, 22]: 29.1 ± 2.4 %; DNA content (%) G2/M [13, 22]: 28.1 ± 2.6 %; DNA content (%) S [13, 22]: 12.6 ± 2.5%; DNA content (%) Sub-G0/G1 [13, 22]: 20.7 ± 2.9 %; DNA content (%) G0/G1 [13, 23]: 42.9 ± 2.8%; DNA content (%) G2/M [13, 23]: 23.4 ± 2.6 %; DNA content (%) S [13, 23]: 13.2 ± 0.8%; DNA content (%) Sub-G0/G1 [13, 23]: 24.8 ± 1.9 %; cell cycle effect ([13]; HL-60, 2.5 µM, p < 0.05): cell cycle arrest at the phase G2/M; IC50 ([14]; MRC-5 non-cancer cells, alamar blue, 72 h): 1.3 µM; IC50 ([16]; PBMC non-cancer cells, alamar blue): 9.4 µM
O=[N+]([O-])c1ccc(-c2nc(-c3ccncc3)c(-c3ccc(F)cc3)[nH]2)cc1 [PD 169316] | – | – | – | – | – | – | – | – | – | – | – | – | – | – | – | – | reduced the complex-induced apoptosis | –
COc1cc(/C=C/C(=O)N2CCC=CC2=O)cc(OC)c1OC [PIP, Piplartine] | 14.1 | – | – | 5.4 | 18.6 | 10.3 | 16.5 | 6.3 | 10.6 | 14.1 | 17.3 | – | – | – | 34.2 | – | – | –
N#CC(=C(/N)Sc1ccccc1N)/C(C#N)=C(/N)Sc1ccccc1N [U-0126] | – | – | – | – | – | – | – | – | – | – | – | – | – | – | – | – | reduced the complex-induced apoptosis | –
[Cl][Pt][Cl].c1ccc(P(c2ccccc2)c2ccccc2)cc1.c1ccc(P(c2ccccc2)c2ccccc2)cc1 [cis-[PtCl2(PPh3)2]] | – | – | – | – | – | – | – | – | – | – | – | – | – | – | – | – | – | IC50 [18]: > 31.6 µM; IC50 [19]: > 31.6 µM
